Experimental data published in PubChem BioAssay.
A number with no mark means an inactive call.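 The calls were made as follows, unless noted: active = growth inhibition above 25% in both replicates, a cutoff set 3 SD above the mean; inconclusive = above 25% in only one replicate; inactive = the rest.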

test: growth suppression of yeast trafficking mutant, preliminary HTS, modulators of trafficking downstream of Golgi apparatus project, 1536-format plate, OD 615 nm (AID 637; in the data active = inhibition above about 30%); conditions: yeast transport mutant growth, absorbance 615 nm, 18 h; stronger effect = higher value

SMILES	inhibition [%]
CCOc1ccc(N(CC(=O)Nc2ccc(C)c(C)c2)S(=O)(=O)c2c(C)noc2C)cc1	3.67
CCCn1c(OC)nc2c1c(=O)n(C)c(=O)n2C	-2.5
COc1cc2[nH]c(=O)n(CCCCCC(=O)N3CCN(c4ccccn4)CC3)c(=O)c2cc1OC	-4.83
CCOc1ccc(N(CC(=O)NC2CCCCC2)S(=O)(=O)c2c(C)noc2C)cc1	-12.8
O=C(c1ccco1)N1CCN(C(=O)c2sccc2-c2ccccc2)CC1	-4.92
CCSC1=C(C#N)C(c2ccccc2OC)CC(=O)N1 (stereo not drawn)	-2.33
CCOC(=O)Cn1nc(-c2ccc(Cl)cc2)cc1N	-0.48
CC(C(=O)N1CC2(C)CC1CC(C)(C)C2)N1C(=O)c2ccccc2C1=O (stereo not drawn)	0.32
COc1cccc(N(C(C)=O)c2nc(C)cc(C)c2C#N)c1	-1.59
COc1cccc(NC(=O)c2ccco2)c1	-4.33
Cc1ccc(Cn2c(CN3CCOCC3)nc3c2c(=O)n(C)c(=O)n3C)cc1	0
CCOc1ccc(NC(=O)CSc2nccn2C)cc1	0.83
Cc1nc2ccc(Br)cn2c1NC(C)(C)C	-10.3
COc1ccccc1C(=O)NCCc1nc2ccccc2n1C	-3.67
Cn1ccnc1SCC(=O)Nc1ccc2ccccc2c1	-4.92
c1nc(NCC2(N3CCOCC3)CCCCC2)c2ccsc2n1	-2.54
Cc1noc(C(=O)Nc2ccc3c(c2)OCO3)c1Cl	1.67
Cc1ccc(S(=O)(=O)N2CCOCC2)cc1C(=O)Nc1nc(-c2cccnc2)cs1	-3.33
Cc1cccc(C)c1OCc1nnc(SCC(=O)Nc2ccccc2F)o1	-5.17
CCN(CC)CCCN1C(=O)C(O)=C(C(=O)c2ccco2)C1c1ccc(C)o1 (stereo not drawn)	7.94

SMILES	inhibition [%]
Cc1ccc(S(=O)(=O)C(C#N)c2nc3ccccc3nc2N2CCCCC2)cc1 (stereo not drawn)	3.65
C(/CCc1ccccc1)=N\n1cnnc1	8.03
CCOCCCNC(=O)C(c1ccccc1)N(Cc1ccc2c(c1)OCO2)C(=O)CNC(C)=O (stereo not drawn)	1.59
COc1ccccc1N1CCN(c2cc(=O)n(Cc3ccc(F)cc3)c(=O)[nH]2)CC1	9.17
CNC(=O)C1C2C=CC3(O2)C1C(=O)N(C1CC1)C3C(=O)NCc1ccc(OC)cc1 (stereo not drawn)	-0.16
CCCSc1nc2c(cnn2-c2ccc(C)cc2)c(=O)[nH]1	-2.62
Nn1c(Cc2ccccc2F)nnc1SCC(=O)N1CC(=O)Nc2ccccc21	-10.7
CCc1ccc(N2CC(C(=O)OCC(=O)NC3CCS(=O)(=O)C3)CC2=O)cc1 (stereo not drawn)	7.54
Cc1ccccc1Cn1ccc(NC(=O)c2onc(C)c2Cl)n1	-4.17
O=C(CSc1ccc2nnc(-c3ccccc3)n2n1)N1CCN(c2ccccc2)CC1	7.67
CC(C)C(NC(=O)c1ccc(S(=O)(=O)N2CCOCC2)cc1)c1nc2ccccc2[nH]1 (stereo not drawn)	-2.95
Cc1ccc(SCC(=O)NCCN2C(=O)CSC2=O)c(C)c1	-0.83
N#Cc1c2n(c(=O)[nH]c1=O)CCCCC2	-7.46
CCN(C1CCCCC1)S(=O)(=O)c1ccc(S(=O)(=O)N2CCN(CCC#N)CC2)cc1	-3.5
COc1cccc2c(=O)c3c(cnn3C)n(C)c12	1.27
Cc1nnc(N2C(=O)C(O)=C(C(=O)c3ccco3)C2c2ccc(F)cc2)s1 (stereo not drawn)	1.67
CC1(C)CC(=O)C(C=NCC2CCNCC2)=C(O)C1	1.67
CCOC(=O)C(C)Sc1nnc(Cc2cc(=O)[nH]c(=O)[nH]2)n1-c1ccc(Cl)cc1 (stereo not drawn)	5.5
O=C(CS(=O)(=O)Cc1ccccc1)Nc1nc2ccccc2s1	0.32

test: S. cerevisiae growth inhibition in permissive medium (OD615), pilot counter-assay for S. cerevisiae lifespan shortening project, permissive growth control (AID 705); conditions: OD615, 24 h, at 10 µM, stronger effect = higher value
Procedure, shortened: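 Test system: Saccharomyces cerevisiae strain carrying genetically modified DeaD replicative-lifespan system; buffer or medium: SC raffinose/galactose permissive medium; dosing: one dose 10 µM, DMSO 0.25% final; times: 24 h exposure, 30 °C; measured by: OD at 615 nm; read-out basis: growth inhibition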

SMILES	growth inhibition [%]
CCOc1ccc(N(CC(=O)Nc2ccc(C)c(C)c2)S(=O)(=O)c2c(C)noc2C)cc1	0.98
CCCn1c(OC)nc2c1c(=O)n(C)c(=O)n2C	-10.7
COc1cc2[nH]c(=O)n(CCCCCC(=O)N3CCN(c4ccccn4)CC3)c(=O)c2cc1OC	-9.93
CCOc1ccc(N(CC(=O)NC2CCCCC2)S(=O)(=O)c2c(C)noc2C)cc1	-6.46
O=C(c1ccco1)N1CCN(C(=O)c2sccc2-c2ccccc2)CC1	-18.7
CCSC1=C(C#N)C(c2ccccc2OC)CC(=O)N1 (stereo not drawn)	-3.36
CCOC(=O)Cn1nc(-c2ccc(Cl)cc2)cc1N	-8.98
CC(C(=O)N1CC2(C)CC1CC(C)(C)C2)N1C(=O)c2ccccc2C1=O (stereo not drawn)	-13.3
COc1cccc(N(C(C)=O)c2nc(C)cc(C)c2C#N)c1	-15.4
COc1cccc(NC(=O)c2ccco2)c1	-0.175
Cc1ccc(Cn2c(CN3CCOCC3)nc3c2c(=O)n(C)c(=O)n3C)cc1	-18
CCOc1ccc(NC(=O)CSc2nccn2C)cc1	-14.8
Cc1nc2ccc(Br)cn2c1NC(C)(C)C	-13.4
COc1ccccc1C(=O)NCCc1nc2ccccc2n1C	-20.8
Cn1ccnc1SCC(=O)Nc1ccc2ccccc2c1	2.36
c1nc(NCC2(N3CCOCC3)CCCCC2)c2ccsc2n1	-25.4
Cc1noc(C(=O)Nc2ccc3c(c2)OCO3)c1Cl	-0.74
Cc1ccc(S(=O)(=O)N2CCOCC2)cc1C(=O)Nc1nc(-c2cccnc2)cs1	-14.2
Cc1cccc(C)c1OCc1nnc(SCC(=O)Nc2ccccc2F)o1	-12.4
CCN(CC)CCCN1C(=O)C(O)=C(C(=O)c2ccco2)C1c1ccc(C)o1 (stereo not drawn)	-11.8

SMILES	growth inhibition [%]
Cc1ccc(S(=O)(=O)C(C#N)c2nc3ccccc3nc2N2CCCCC2)cc1 (stereo not drawn)	-26.9
C(/CCc1ccccc1)=N\n1cnnc1	-14.7
CCOCCCNC(=O)C(c1ccccc1)N(Cc1ccc2c(c1)OCO2)C(=O)CNC(C)=O (stereo not drawn)	3.28
COc1ccccc1N1CCN(c2cc(=O)n(Cc3ccc(F)cc3)c(=O)[nH]2)CC1	-0.995
CNC(=O)C1C2C=CC3(O2)C1C(=O)N(C1CC1)C3C(=O)NCc1ccc(OC)cc1 (stereo not drawn)	-12.6
CCCSc1nc2c(cnn2-c2ccc(C)cc2)c(=O)[nH]1	-8.62
Nn1c(Cc2ccccc2F)nnc1SCC(=O)N1CC(=O)Nc2ccccc21	-11.9
CCc1ccc(N2CC(C(=O)OCC(=O)NC3CCS(=O)(=O)C3)CC2=O)cc1 (stereo not drawn)	-17
Cc1ccccc1Cn1ccc(NC(=O)c2onc(C)c2Cl)n1	-7.95
O=C(CSc1ccc2nnc(-c3ccccc3)n2n1)N1CCN(c2ccccc2)CC1	-0.235
CC(C)C(NC(=O)c1ccc(S(=O)(=O)N2CCOCC2)cc1)c1nc2ccccc2[nH]1 (stereo not drawn)	-13.7
Cc1ccc(SCC(=O)NCCN2C(=O)CSC2=O)c(C)c1	-14.8
N#Cc1c2n(c(=O)[nH]c1=O)CCCCC2	-9.79
CCN(C1CCCCC1)S(=O)(=O)c1ccc(S(=O)(=O)N2CCN(CCC#N)CC2)cc1	4.85
COc1cccc2c(=O)c3c(cnn3C)n(C)c12	-1.81
Cc1nnc(N2C(=O)C(O)=C(C(=O)c3ccco3)C2c2ccc(F)cc2)s1 (stereo not drawn)	-13.9
CC1(C)CC(=O)C(C=NCC2CCNCC2)=C(O)C1	-20.1
CCOC(=O)C(C)Sc1nnc(Cc2cc(=O)[nH]c(=O)[nH]2)n1-c1ccc(Cl)cc1 (stereo not drawn)	-16.5
O=C(CS(=O)(=O)Cc1ccccc1)Nc1nc2ccccc2s1	-13.1
